Laboratory results from ChEMBL document CHEMBL1777764, “Synthesis and evaluation of 1-(1H-indol-3-yl)ethanamine derivatives as new antibacterial agents” (Bioorg Med Chem, 2011).
Converted amounts (≈) assume the structure as drawn.

Assays:
Staphylococcus aureus [1] = assay: Antibacterial activity against Staphylococcus aureus ATCC 9144 after 18 hrs by broth microdilution method; assay type: functional; details: ATCC 9144, 18 h
Outline: (§1)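 MIC by broth microdilution per ISO 20776-1:2006 and CLSI M07-A8. Inoculum 10^6 cfu/ml in Mueller-Hinton broth with compound serially diluted, final concentrations 2 to 128 ug/ml, duplicate rows, no-drug growth control. Incubation 18 h at 37 °C. MIC taken as lowest concentration giving complete inhibition of visible growth. Each compound tested at least twice.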

Staphylococcus aureus [2] = assay: Antibacterial activity against Staphylococcus aureus CIP 103428 after 18 hrs by broth microdilution method; assay type: functional; details: CIP 103428, 18 h; outline: as §1
[3] = tested on: Staphylococcus epidermidis; assay: Antibacterial activity against Staphylococcus epidermidis CIP 103627 after 18 hrs by broth microdilution method; assay type: functional; details: CIP 103627, 18 h; outline: as §1
[4] = tested on: Staphylococcus epidermidis; assay: Antibacterial activity against Staphylococcus epidermidis ATCC 12228 after 18 hrs by broth microdilution method; assay type: functional; details: ATCC 12228, 18 h; outline: as §1
Staphylococcus aureus [5] = assay: Antibacterial activity against Staphylococcus aureus ATCC 25923 after 18 hrs by broth microdilution method; assay type: functional; details: ATCC 25923, 18 h; outline: as §1
KB [6] = assay: Cytotoxicity against human KB cells at 10 uM; assay type: cell-based
Staphylococcus aureus [7] = assay: Antibacterial activity against Staphylococcus aureus ATCC 6538 after 18 hrs by broth microdilution method; assay type: functional; details: ATCC 6538, 18 h; outline: as §1
Staphylococcus aureus [8] = assay: Antibacterial activity against Staphylococcus aureus ATCC 29213 after 18 hrs by broth microdilution method; assay type: functional; details: ATCC 29213, 18 h; outline: as §1
HCT-116 [9] = assay: Cytotoxicity against human HCT116 cells at 10 uM; assay type: cell-based; details: hct-116, 10 µM
[10] = tested on: Staphylococcus epidermidis; assay: Antibacterial activity against Staphylococcus epidermidis CIP 81.55 after 18 hrs by broth microdilution method; assay type: functional; details: CIP 81.55, 18 h; outline: as §1
Staphylococcus aureus [11] = assay: Antibacterial activity against Staphylococcus aureus CIP 65.6 after 18 hrs by broth microdilution method; assay type: functional; details: CIP 65.6, 18 h; outline: as §1
MRC5 [12] = assay: Cytotoxicity against human MRC5 cells at 1 uM; assay type: cell-based; details: mrc5, 1 µM
MRC5 [13] = assay: Cytotoxicity against human MRC5 cells at 10 uM; assay type: cell-based; details: mrc5, 10 µM
KB [14] = assay: Cytotoxicity against human KB cells at 1 uM; assay type: cell-based
HCT-116 [15] = assay: Cytotoxicity against human HCT116 cells at 1 uM; assay type: cell-based; details: hct-116, 1 µM
Enterococcus faecium = assay: Antibacterial activity against Enterococcus faecium CIP 54.32 after 18 hrs by broth microdilution method; assay type: functional; details: CIP 54.32, 18 h
Outline: (§2)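 Broth microdilution following ISO 20776-1:2006 and CLSI M07-A8, in Mueller-Hinton broth. Inoculum was 10^6 cfu/ml, with compound serial dilutions spanning 2 to 128 ug/ml and a compound-free growth control well. Plates were incubated 18 h at 37 °C. MIC was the lowest concentration giving complete inhibition of visible growth. Each compound was tested at least twice.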

Enterobacter cloacae = assay: microbe, parasite or virus in culture; details: ATCC 13047, 18 h
Staphylococcus aureus [16] = assay: Antibacterial activity against methicillin-resistant Staphylococcus aureus CIP 65.25 after 18 hrs by broth microdilution method; assay type: functional; details: CIP 65.25, 18 h; outline: as §2
Staphylococcus aureus [17] = assay: Antibacterial activity against methicillin-resistant Staphylococcus aureus ATCC 33592 after 18 hrs by broth microdilution method; assay type: functional; details: ATCC 33592, 18 h; outline: as §2
Streptococcus pneumoniae [18] = assay: Antibacterial activity against Streptococcus pneumoniae ATCC 6303 after 18 hrs by broth microdilution method; assay type: functional; details: ATCC 6303, 18 h
Outline: (§3)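 MIC by broth microdilution per ISO 20776-1:2006 and CLSI M07-A8. Inoculum 10^6 cfu/ml in Mueller-Hinton broth […]. Compound serially diluted, final 2 to 128 ug/ml, duplicate rows, no-drug growth control. Read after 18 h at 37 °C as lowest concentration fully inhibiting visible growth. At least two experiments.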

Serratia marcescens = assay: microbe, parasite or virus in culture; details: CIP 103551, 18 h
Acinetobacter baumannii = assay: microbe, parasite or virus in culture; details: ATCC 19606 = CIP 70.34 = JCM 6841, 18 h
Pseudomonas aeruginosa = assay: microbe, parasite or virus in culture; details: CIP 5933, 18 h
Escherichia coli = assay: Antibacterial activity against Escherichia coli ATCC 25922 after 18 hrs by broth microdilution method; assay type: functional; details: ATCC 25922, 18 h; outline: as §2
Enterococcus faecalis = assay: Antibacterial activity against Enterococcus faecalis ATCC 29212 after 18 hrs by broth microdilution method; assay type: functional; details: ATCC 29212, 18 h; outline: as §2
Streptococcus mitis = assay: Antibacterial activity against Streptococcus mitis CIP 103335 after 18 hrs by broth microdilution method; assay type: functional; details: CIP 103335, 18 h
Outline: as §2, with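 “broth […].” for “broth.”, “read after” for “incubated”, “with no” for “giving complete inhibition of”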

Streptococcus pyogenes = assay: Antibacterial activity against Streptococcus pyogenes CIP 104226 after 18 hrs by broth microdilution method; assay type: functional; details: CIP 104226, 18 h; outline: as §2
Staphylococcus aureus [19] = assay: Antibacterial activity against vancomycin intermediate Staphylococcus aureus […] after 18 hrs by broth microdilution method; assay type: functional; outline: as §2
Klebsiella pneumoniae = assay: microbe, parasite or virus in culture; details: ATCC 35657, 18 h
Streptococcus agalactiae = assay: Antibacterial activity against Streptococcus agalactiae ATCC 12400 after 18 hrs by broth microdilution method; assay type: functional; details: ATCC 12400, 18 h; outline: as §2
Streptococcus pneumoniae [20] = assay: Antibacterial activity against Streptococcus pneumoniae ATCC 49619 after 18 hrs by broth microdilution method; assay type: functional; details: ATCC 49619, 18 h; outline: as §3

For CC(C)CC(NO)c1c[nH]c2ccc(F)cc12 (configuration not stated), the MIC (Staphylococcus aureus [1]) was 32 µg/mL (≈ 135 µM), the MIC (Staphylococcus aureus [2]) was 32 µg/mL (≈ 135 µM) and the MIC [3] was 32 µg/mL (≈ 135 µM). The MIC [4] was 32 µg/mL (≈ 135 µM), the MIC (Staphylococcus aureus [5]) was 32 µg/mL (≈ 135 µM) and the Activity (KB [6]) was “Non-toxic”. For the same compound, the MIC (Staphylococcus aureus [7]) was 32 µg/mL (≈ 135 µM), the MIC (Staphylococcus aureus [8]) was 32 µg/mL (≈ 135 µM) and the Activity (HCT-116 [9]) was “Non-toxic”. For the same compound, the MIC [10] was 32 µg/mL (≈ 135 µM), the MIC (Staphylococcus aureus [11]) was 32 µg/mL (≈ 135 µM) and the Activity (MRC5 [12]) was “Non-toxic”. For the same compound, the Activity (MRC5 [13]) was “Non-toxic”, the Activity (KB [14]) was “Non-toxic” and the Activity (HCT-116 [15]) was “Non-toxic”.
With CC(NO)c1c[nH]c2ccc(Cl)cc12 (configuration not stated) the MIC (Staphylococcus aureus [1]) was 32 µg/mL (≈ 152 µM), the MIC (Staphylococcus aureus [2]) was 32 µg/mL (≈ 152 µM) and the MIC [3] was 16 µg/mL (≈ 76 µM). The MIC [4] was 16 µg/mL (≈ 76 µM), the MIC (Staphylococcus aureus [5]) was 32 µg/mL (≈ 152 µM) and the Activity (KB [6]) was “Non-toxic”. The MIC (Staphylococcus aureus [7]) was 32 µg/mL (≈ 152 µM), the MIC (Staphylococcus aureus [8]) was 32 µg/mL (≈ 152 µM) and the Activity (HCT-116 [9]) was “Non-toxic”. For the same compound, the MIC [10] was 16 µg/mL (≈ 76 µM), the MIC (Staphylococcus aureus [11]) was 32 µg/mL (≈ 152 µM) and the Activity (MRC5 [12]) was “Non-toxic”. For the same compound, the Activity (MRC5 [13]) was “Non-toxic”, the Activity (KB [14]) was “Non-toxic” and the Activity (HCT-116 [15]) was “Non-toxic”.
Work on Cl.Cl.NCC(NO)c1c[nH]c2cccc(Br)c12 (configuration not stated) yielded an MIC (Enterococcus faecium) greater than 128 µg/mL, an MIC (Enterobacter cloacae) greater than 128 µg/mL and an MIC (Staphylococcus aureus [16]) of 32 µg/mL. It also gave an MIC (Staphylococcus aureus [17]) of 32 µg/mL, an MIC (Streptococcus pneumoniae [18]) of 128 µg/mL and an MIC (Staphylococcus aureus [1]) of 32 µg/mL. For the same compound, the MIC (Staphylococcus aureus [2]) was 32 µg/mL, the MIC [3] was 32 µg/mL and the MIC (Serratia marcescens) was greater than 128 µg/mL. For the same compound, the MIC [4] was 32 µg/mL, the MIC (Staphylococcus aureus [5]) was 32 µg/mL and the MIC (Acinetobacter baumannii) was greater than 128 µg/mL. The Activity (KB [6]) was “Non-toxic”, the MIC (Staphylococcus aureus [7]) was 32 µg/mL and the MIC (Pseudomonas aeruginosa) was greater than 128 µg/mL. The MIC (Escherichia coli) was 128 µg/mL, the MIC (Staphylococcus aureus [8]) was 32 µg/mL and the Activity (HCT-116 [9]) was “Non-toxic”. It also gave an MIC (Enterococcus faecalis) greater than 128 µg/mL, an MIC (Streptococcus mitis) of 128 µg/mL and an MIC [10] of 32 µg/mL. For the same compound, the MIC (Staphylococcus aureus [11]) was 32 µg/mL, the Activity (MRC5 [12]) was “Non-toxic” and the MIC (Streptococcus pyogenes) was 128 µg/mL. The Activity (MRC5 [13]) was “Non-toxic”, the MIC (Staphylococcus aureus [19]) was 32 µg/mL and the Activity (KB [14]) was “Non-toxic”. For the same compound, the Activity (HCT-116 [15]) was “Non-toxic”, the MIC (Klebsiella pneumoniae) was greater than 128 µg/mL and the MIC (Streptococcus agalactiae) was 128 µg/mL. The MIC (Streptococcus pneumoniae [20]) was 128 µg/mL.
With CC(C)CC(NO)c1c[nH]c2ccc(Br)cc12 (configuration not stated) the MIC (Staphylococcus aureus [1]) was 32 µg/mL (≈ 108 µM), the MIC (Staphylococcus aureus [2]) was 32 µg/mL (≈ 108 µM) and the MIC [3] was 16 µg/mL (≈ 53.8 µM). The MIC [4] was 16 µg/mL (≈ 53.8 µM), the MIC (Staphylococcus aureus [5]) was 32 µg/mL (≈ 108 µM) and the Activity (KB [6]) was “Non-toxic”. For the same compound, the MIC (Staphylococcus aureus [7]) was 32 µg/mL (≈ 108 µM), the MIC (Staphylococcus aureus [8]) was 32 µg/mL (≈ 108 µM) and the Activity (HCT-116 [9]) was “Non-toxic”. For the same compound, the MIC [10] was 16 µg/mL (≈ 53.8 µM), the MIC (Staphylococcus aureus [11]) was 32 µg/mL (≈ 108 µM) and the Activity (MRC5 [12]) was “Non-toxic”. For the same compound, the Activity (MRC5 [13]) was “Non-toxic”, the Activity (KB [14]) was “Non-toxic” and the Activity (HCT-116 [15]) was “Non-toxic”.
With CC(C)CC(NO)c1c[nH]c2ccc(Cl)cc12 (configuration not stated) the MIC (Staphylococcus aureus [1]) was 16 µg/mL (≈ 63.3 µM), the MIC (Staphylococcus aureus [2]) was 16 µg/mL (≈ 63.3 µM) and the MIC [3] was 32 µg/mL (≈ 127 µM). The MIC [4] was 32 µg/mL (≈ 127 µM), the MIC (Staphylococcus aureus [5]) was 16 µg/mL (≈ 63.3 µM) and the Activity (KB [6]) was “Non-toxic”. The MIC (Staphylococcus aureus [7]) was 16 µg/mL (≈ 63.3 µM), the MIC (Staphylococcus aureus [8]) was 16 µg/mL (≈ 63.3 µM) and the Activity (HCT-116 [9]) was “Non-toxic”. For the same compound, the MIC [10] was 32 µg/mL (≈ 127 µM), the MIC (Staphylococcus aureus [11]) was 16 µg/mL (≈ 63.3 µM) and the Activity (MRC5 [12]) was “Non-toxic”. The Activity (MRC5 [13]) was “Non-toxic”, the Activity (KB [14]) was “Non-toxic” and the Activity (HCT-116 [15]) was “Non-toxic”.
With Cl.Cl.NCC(NO)c1c[nH]c2ccc(Br)cc12 (configuration not stated) the MIC (Enterococcus faecium) was 128 µg/mL, the MIC (Enterobacter cloacae) was 64 µg/mL and the MIC (Staphylococcus aureus [16]) was 16 µg/mL. It also gave an MIC (Staphylococcus aureus [17]) of 16 µg/mL, an MIC (Streptococcus pneumoniae [18]) of 64 µg/mL and an MIC (Staphylococcus aureus [1]) of 16 µg/mL. The MIC (Staphylococcus aureus [2]) was 16 µg/mL, the MIC [3] was 8 µg/mL and the MIC (Serratia marcescens) was 64 µg/mL. The MIC [4] was 8 µg/mL, the MIC (Staphylococcus aureus [5]) was 16 µg/mL and the MIC (Acinetobacter baumannii) was 64 µg/mL. The Activity (KB [6]) was “Non-toxic”, the MIC (Staphylococcus aureus [7]) was 16 µg/mL and the MIC (Pseudomonas aeruginosa) was 64 µg/mL. The MIC (Escherichia coli) was 16 µg/mL, the MIC (Staphylococcus aureus [8]) was 16 µg/mL and the Activity (HCT-116 [9]) was “Non-toxic”. The MIC (Enterococcus faecalis) was 128 µg/mL, the MIC (Streptococcus mitis) was 64 µg/mL and the MIC [10] was 8 µg/mL. The MIC (Staphylococcus aureus [11]) was 16 µg/mL, the Activity (MRC5 [12]) was “Non-toxic” and the MIC (Streptococcus pyogenes) was 64 µg/mL. For the same compound, the Activity (MRC5 [13]) was “Non-toxic”, the MIC (Staphylococcus aureus [19]) was 16 µg/mL and the Activity (KB [14]) was “Non-toxic”. For the same compound, the Activity (HCT-116 [15]) was “Non-toxic”, the MIC (Klebsiella pneumoniae) was 64 µg/mL and the MIC (Streptococcus agalactiae) was 64 µg/mL. The MIC (Streptococcus pneumoniae [20]) was 64 µg/mL.
